High-throughput results: PubChem, The Scripps Research Institute Molecular Screening Center
Only some compounds are listed: those with a hit (about 3.3% of all), similar ones and a draw of the others.
LEDGF integ inh = blocks HIV-1 LEDGF/p75-dependent DNA integration; TR-FRET IN-LEDGF/p75 DNA integration, Eu/Cy5; inhibition, % at 3.7 µM; 0.64% of 370,000 active;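 active means inhibition above the screen-wide mean plus 3 SD, cut at about 13% in these data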;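 further: signal is the Cy5 over europium emission ratio at 671 and 618 nm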
TDP2 absorb = blocks human TDP2 phosphodiesterase activity. O95551. recombinant TDP2, T5PNP hydrolysis, p-nitrophenol absorbance 415 nm. inhibition, % at 12.8 µM. 0.34% of 370,000 active. AID 720702;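 active means inhibition above the mean of all tested compounds plus 3 SD, set per campaign, cut at about 25% in these data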
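Test system: human TDP2 enzyme; Input: 120 nM TDP2 per well; Buffer or medium: Mg2+-containing Tris-HCl buffer, pH 7.5; Reagent: 5 mM T5PNP; Dosing: 12.8 µM single point, 1% DMSO; Incubation: reaction 2 h, 37 °C; Detection: p-Nitrophenol epi absorbance; Read-out: % inhibition relative to enzyme-containing and enzyme-free wells; Replicates: single well per compound.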
MBD2 DNA inh = inhibitors of human MBD2 binding to methylated oligonucleotide; TR-FRET; 0.31% of 370,000 active; inhibition, % at 4.4 µM; Q9UBB5; in the data active means inhibition above about 13%
Target sequence (Q9UBB5 whole entry, looked up): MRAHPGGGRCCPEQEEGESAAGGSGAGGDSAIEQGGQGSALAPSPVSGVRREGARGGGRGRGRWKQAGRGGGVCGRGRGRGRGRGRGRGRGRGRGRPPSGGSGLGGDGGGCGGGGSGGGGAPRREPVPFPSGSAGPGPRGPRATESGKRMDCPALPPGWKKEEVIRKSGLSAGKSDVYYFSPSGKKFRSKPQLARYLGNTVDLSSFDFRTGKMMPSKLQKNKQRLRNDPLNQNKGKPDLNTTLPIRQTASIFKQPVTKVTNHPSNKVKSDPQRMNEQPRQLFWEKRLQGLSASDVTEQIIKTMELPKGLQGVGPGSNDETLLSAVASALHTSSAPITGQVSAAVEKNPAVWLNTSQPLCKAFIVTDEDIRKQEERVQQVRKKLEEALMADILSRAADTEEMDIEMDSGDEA
SIAE inh = inhibitors of human sialic acid acetylesterase SIAE. SIAE FP-Rh probe binding, fluorescence polarization. inhibition, % at 9.66 µM. 0.69% of 370,000 active. AID 1053197;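 active means inhibition above a cutoff: mean of compounds within the control limits plus 3 SD of those, cut at about 17% in these data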
PRMT1 FP inh = blocks human protein arginine methyltransferase 1. recombinant PRMT1, activity-based probe fluorescence polarization. inhibition, % at 2.79 µM. 1.3% of 370,000 active;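 active means inhibition above about 21% made by adding two undisclosed values, limit read from the data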
UHRF1 MBD2 ctr = UHRF1 methyl-DNA binding inhibition; Q96T88; UHRF1 binding to methylated oligo, TR-FRET; inhibition, % at 4.4 µM; 0.75% of 370,000 active; in the data active means inhibition above about 21%;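 further: UHRF1 SRA domain binding a hemimethylated CpG hairpin DNA probe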
PRMT1 confirm = confirmation of human PRMT1 inhibitors; recombinant His-PRMT1, activity-based probe fluorescence polarization; shares compounds with PRMT1 FP inh; inhibition, % at 2.79 µM; 42% of 3,300 active;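 active means mean inhibition across replicates above the hit cutoff derived for the earlier primary screen, cut at about 22% in these data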
Large screens that a line does not name were inactive (follow-up assays come after a bar, where shown).

COc1ccc(C(=O)C2(C(=O)NCc3ccccc3)CC(c3ccccc3C(F)(F)F)=NO2)cc1 (stereo not given)	none
COc1cc(CNc2ccc3[nH]c(=O)[nH]c3c2)cc(Br)c1OCC(=O)NC(C)(C)C	PRMT1 FP inh 25 | PRMT1 confirm inactive
CC(C)n1cc(/C=N/Nc2ccc(C(=O)O)cc2)c2ccccc21	PRMT1 FP inh 26 | PRMT1 confirm inactive
C[C@H]1[C@@H](NC(=O)/C=C/c2ccccc2)CC[C@@]23CCCN2C(=O)CCC[C@@H]13	none
Clc1ccc(-c2csc(NNC3=NCCCCC3)n2)cc1	none
CC(=C/c1ccccc1)/C=N/n1c(-c2ccco2)n[nH]c1=S	PRMT1 FP inh 32 | PRMT1 confirm inactive
O=C(NCc1c(F)cccc1F)C1C2C=CC3(CN(Cc4ccccc4)C(=O)C13)O2 (stereo not given)	none
Cc1ccc(-n2c(CCC(=O)O)ccc2-c2cccs2)cc1	none
CC(C)=CCC/C(C)=C/CNCC(=O)N1c2ccccc2[C@]2(C)C[C@@H]3C(=O)N(C/C=C(\C)CCC=C(C)C)CC(=O)N3[C@H]12	none
O=C(CCCc1nc2ccccc2s1)Nc1ccccc1	none
CC(C)CC(CCOCCO)NC(=O)OCc1ccccc1[N+](=O)[O-] (stereo not given)	none
CC(C)C(=O)NCCCc1ccccc1	none
COc1ccc(CNCC(O)(c2ccc(Cl)cc2)c2ccc(Cl)cc2)cc1	none
C[C@@H]1CCCN1c1ccc2c(c1)O[C@H]1CCN(C1)S2(=O)=O	none
COc1ccc2cc(C3CC(c4ccco4)=NN3S(C)(=O)=O)c(Cl)nc2c1 (stereo not given)	PRMT1 FP inh 25.4 | PRMT1 confirm inactive
CC(C)COC(=O)NCC12C=CC(O1)C1C(=O)N(c3ccc(Cl)cc3)C(=O)C12 (stereo not given)	PRMT1 FP inh 37 | PRMT1 confirm 33
O=C(CNC(c1ccccc1)c1ccccc1)Nc1ccccc1F	none
CCOC(=O)C(=O)N1CCC(C(=O)NC2CCCc3ccccc32)CC1 (stereo not given)	none
Cc1cc(OC[C@@H](O)CN2CCC(C(O)(c3ccccc3)c3ccccc3)CC2)ccc1Br	none
CN=C(c1ccco1)n1c(=S)nc(-c2ccco2)n(C)c1=S	PRMT1 FP inh 30 | PRMT1 confirm 23
Cc1ccccc1-n1c(O)cc(=O)[nH]c1=S	PRMT1 FP inh 28, UHRF1 MBD2 ctr 21 | PRMT1 confirm inactive
CCS(=O)(=O)N1Cc2ccccc2CC1C(=O)Nc1ccc(C)cc1 (stereo not given)	none
Cc1[nH]c2ccc(-c3n[nH]c(=S)n3-c3ccc(Br)cc3)cc2c1C	PRMT1 FP inh 26 | PRMT1 confirm inactive
CN(CC(=O)Nc1cccc(F)c1)C(=O)c1ccc(OCc2ccccc2)cc1	none
COC(=O)c1ccc(N2C(=O)CC(Sc3n[nH]c(C)n3)C2=O)cc1 (stereo not given)	PRMT1 FP inh 44 | PRMT1 confirm 50
CC(C)(C)c1ccc(O)c(O)c1	PRMT1 FP inh 26 | PRMT1 confirm inactive
N#CCCN(C(=O)COC(=O)CCc1ccccc1)c1ccccc1	none
Cc1ccc(CNC(=O)C2CCN(S(=O)(=O)c3cccs3)CC2)o1	PRMT1 FP inh 29 | PRMT1 confirm inactive
O=C(CNCc1ccccc1[N+](=O)[O-])N1CCC2(CC1)OCCO2	none
COc1cccc(CNS(=O)(=O)c2ccccc2Br)c1	none
COCc1cc(N2CCN(C(=O)OC(C)(C)C)C[C@H]2C)ccc1N1CC[C@H](O)C1	PRMT1 FP inh 60.5 | PRMT1 confirm inactive
Cc1ccc(C)c(N)c1	none
CCC(=O)Nc1sc2c(c1C(N)=O)CCC2	none
O=C(O)c1ccccc1C(=O)Nc1n[nH]c(=S)s1	PRMT1 FP inh 31 | PRMT1 confirm inactive
Cc1ccc2cc(C3CC(c4ccco4)=NN3C(=O)CCC(=O)O)c(Cl)nc2c1 (stereo not given)	none
Cc1ccc(-c2ccc(CCC(=O)O)n2-c2cccc(C(=O)O)c2)cc1	none
Nn1c(SCC(=O)Nc2ccc(Br)cn2)nnc1-c1n[nH]c2c1CCC2	none
CCC(C)(C)n1nnnc1C(c1ccc2ncccc2c1)N1CCN(c2ccc(O)cc2)CC1 (stereo not given)	PRMT1 FP inh 27 | PRMT1 confirm inactive
Cc1ccc(N2C(=O)C3C4C=CC(CNC(=S)Nc5ccc(F)cc5)(O4)C3C2=O)cc1 (stereo not given)	PRMT1 FP inh 80 | PRMT1 confirm 41
CCCCC(=O)OCC(=O)C1(O)Cc2c(O)c3c(c(O)c2C(OC2CC(NC(=O)C(F)(F)F)C(O)C(C)O2)C1)C(=O)c1c(OC)cccc1C3=O (stereo not given)	PRMT1 FP inh 25 | PRMT1 confirm inactive
O=C(O)/C=C/C(=O)c1ccc2c(c1)CCc1ccccc1-2	PRMT1 FP inh 56 | PRMT1 confirm 72
O=C(OCc1nc2scc(-c3ccccc3)c2c(=O)[nH]1)c1ccco1	none
CCOC(=O)CNC(=O)CSc1nc(-c2ccccc2)ns1	PRMT1 FP inh 43.1 | PRMT1 confirm inactive
CCc1ccc(-c2cn(C3CCCCC3)c(=S)[nH]2)cc1	PRMT1 FP inh 29 | PRMT1 confirm inactive
COc1ccc(N2C(=O)CC(Sc3ncn[nH]3)C2=O)c(OC)c1 (stereo not given)	PRMT1 FP inh 89 | PRMT1 confirm 36
Cc1ccc(-c2cc(C(=O)NN=C/C=C/c3ccco3)[nH]n2)cc1C	none
NC(=O)c1ccc(SCC(=O)OCC(=O)NC2CCCCCCC2)c([N+](=O)[O-])c1	PRMT1 FP inh 65.2 | PRMT1 confirm 29.9
CC(C)C[C@@H]1COc2cc(Br)ccc2S(=O)(=O)N1Cc1cn(CC2CCCCC2)nn1	none
O=C(N=C1SC2CS(=O)(=O)CC2N1c1c(Cl)cccc1Cl)C1CC1 (stereo not given)	none
Cc1ccc(NC(=O)[C@H]2CC(=O)O[C@@H]2c2ccccc2)c(C)c1	none
O=C1CC(N2CCC(O)CC2)C(=O)N1c1ccc(Br)cc1 (stereo not given)	PRMT1 FP inh 57 | PRMT1 confirm inactive
CCN(CC)C(=S)SSC(=S)N(CC)CC	PRMT1 FP inh 74 | PRMT1 confirm 80
CCOc1ccc2nc(Cl)c(C3CC(c4ccco4)=NN3S(=O)(=O)c3ccccc3)cc2c1 (stereo not given)	PRMT1 FP inh 31.7 | PRMT1 confirm inactive
O=C1CSC(=S)N1/N=C/c1ccc2c(c1)OCCO2	PRMT1 FP inh 27 | PRMT1 confirm inactive
CS(=O)(=O)c1ccc(Cl)c(NC(=O)c2cccc(Br)c2)c1	none
